HePTP inh: human HePTP phosphatase inhibition; P35236; recombinant HePTP phosphatase activity, OD absorbance; inhibition, % at 20 µM; 110,000 tested, 0.64% active; in the data active = inhibition above about 50%;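 also: plate controls were vehicle for no effect and reference inhibitor for full effect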
Target sequence (P35236 whole entry, looked up): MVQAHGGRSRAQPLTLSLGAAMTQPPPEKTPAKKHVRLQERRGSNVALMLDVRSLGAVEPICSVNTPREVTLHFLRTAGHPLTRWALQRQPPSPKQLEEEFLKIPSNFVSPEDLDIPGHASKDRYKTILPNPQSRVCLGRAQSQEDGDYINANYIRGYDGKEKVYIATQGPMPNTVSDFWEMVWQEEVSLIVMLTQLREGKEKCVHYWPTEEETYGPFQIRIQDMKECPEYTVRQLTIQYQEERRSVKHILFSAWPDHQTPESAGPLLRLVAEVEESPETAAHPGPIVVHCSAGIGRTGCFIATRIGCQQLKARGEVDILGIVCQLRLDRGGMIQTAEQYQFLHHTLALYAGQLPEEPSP
PostGolgi ctrl: inhibits growth of the yeast control strain. efflux-deficient yeast background strain, growth absorbance A615, 16 h. inhibition, % at 10 µM. 98,000 tested, 5% active
E coli WT exp: blocks growth of wild type E. coli BW25113. OD600 absorbance. growth inhibition, % at 100 µM. 98,000 tested, 0.15% active. AID 710;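 active = growth inhibition above about 50% at one test dose, limit read from the data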;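 also: growth measured after 20 h incubation at 37 °C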
Ecoli tolC: blocks growth of E. coli BW25113 tolC mutant. OD615. 65,000 tested, 2.2% active. growth inhibition, % at 10 µM (by protocol);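 active = growth inhibition at or above a cutoff equal to the mean over every tested compound plus 3 SD, cut at about 60% in these data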;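 also: growth measured after 20 h incubation at 37 °C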
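Test system: E. coli BW25113 ΔtolC::kan bacteria; incubation: 37 °C, 20 h exposure; medium: LB broth supplemented with 50 µg/mL kanamycin; read-out basis: percent growth inhibition; signal: A615 absorbance measurement; compound: 10 µM final, single dose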
PostGolgi yeast: growth inhibition of a yeast mutant, post-Golgi transport screen; post-Golgi transport phenotypic cell assay; inhibition, % at 10 µM; 98,000 tested, 0.9% active;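 also: yeast cells grown in 1536-well plates; yeast grown about 18 h at 30C before absorbance read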
PLAP activator: activators of human placental alkaline phosphatase; purified PLAP enzyme, luminescent substrate read-out; stronger effect = higher value; 96,000 tested, 1.2% active; P05187; activation fold at 20 µM; in the data active = activation fold above about 2
* marks the source's active call; other numbers are inactive results; x = not tested or not shown. Only some compounds are listed: those with a hit (about 5.4% of all), similar ones and a draw of the others. Rule as the data show it, unless noted: active = inhibition above about 30%; inactive = the rest.

SMILES	HePTP inh	PostGolgi ctrl	E coli WT exp	Ecoli tolC	PostGolgi yeast	PLAP activator
CCCN(/C=N/S(=O)(=O)c1ccc(Cl)cc1)CCC	2.6	x	x	x	x	x
COc1cccc(-n2cnnn2)c1	x	5.9	9.0	x	1.6	0.9
COc1ccc(C2C(C(=O)OCc3ccccc3)=C(C)NC3=C2C(=O)CCC3)c(OC)c1 (stereo not given)	0.0	x	x	x	x	x
O=C1NC(=S)N(c2ccc(Cl)cc2)C(=O)/C1=C/C=C/c1ccccc1	61.9*	x	x	x	x	x
CC1(C)NC(=O)N(CC(O)COc2cccc(F)c2)C1=O (stereo not given)	0.1	x	5.0	-6.7	0.0	1
CCOC(=O)c1ccc(NC2=C(N3CCCCC3)C(=O)c3ccccc3C2=O)cc1	5.8	x	x	x	x	x
O=C1NC(Nc2nccs2)(C(F)(F)F)C(=O)N1CCc1ccccc1 (stereo not given)	-5.8	0.6	4.0	24.3	10.8	2*
CC(C)CCNc1nc2c(c(=O)n(Cc3cccc(F)c3)c(=O)n2C)n1C	9.7	40.6*	9.0	41.6	0.2	1.5
COc1ccc(-c2cc(C(F)F)nc(-n3nc(C)cc3C)n2)cc1	3.5	31.2*	-1.0	-0.2	-1.0	0.9
O=C(Nc1cccc(C(F)(F)F)c1)N(Cc1ccc(Cl)cc1)CC(O)C(F)(F)F (stereo not given)	x	51.3*	11.0	x	-10.2	0.8
FC(F)(F)c1cccc(Sc2cc(C(F)(F)F)nc(-c3ccccn3)n2)c1	x	42.3*	-4.0	x	-10.2	1
O=C(COc1ccccc1)Nc1nnc(-c2ccc3c(c2)CCCC3)o1	x	31.2*	-6.0	x	-13.8	1.2
COc1cccc(-c2cc3nc(-c4ccccc4)cc(N4CCC5(CC4)OCCO5)n3n2)c1	3.2	5.7	-16.0	-4.3	0.5	1.3
CCOc1ccc(NC(=S)NC(NC(=O)c2cccc(OC)c2)C(Cl)(Cl)Cl)cc1 (stereo not given)	-4.0	x	x	x	x	x
Fc1ccc(-c2nc(-c3cccnc3)no2)cc1	2.2	x	x	x	x	x
CCOC(=O)C1CCN(CC(O)COc2ccc(C(C)(C)C)cc2)CC1 (stereo not given)	-9.4	58.8*	22.0	-0.6	28.6	1.5
C/C(=N\Nc1nnc(-c2ccccc2)c(-c2ccccc2)n1)c1ccc(C)cc1	5.4	x	x	x	x	x
O=C(Nc1cc(C(F)(F)F)ccc1-n1cncn1)c1ccc(-c2ccccc2)cc1	x	13.0	-19.0	x	76.3*	0.9
O=C1c2ccccc2C(=O)N1CCCCn1c(=O)oc2ccccc21	1.6	44.4*	-2.0	-3.9	4.0	0.8
COc1cccc(-c2nnc3sc(C4CCCCC4)nn23)c1	12.5	33.2*	11.0	6.4	9.5	1.8
COCCOC(=O)C1=C(C)NC2=C(C(=O)CCC2)C1c1cc2c(cc1Br)OCO2 (stereo not given)	-1.1	6.1	-14.0	-18.5	0.0	1.4
Cc1cccc(N2CCN(C(=O)C(C)C)CC2)c1C	x	85.4*	0.0	x	90.9*	1.1
CC1=C(C(=O)OC2CCCCCCC2)C(c2cc3c(cc2Br)OCO3)CC(=O)N1 (stereo not given)	x	42.6*	2.0	x	4.7	1.5
Cc1ccc(C2N(c3ccc(Cl)c(Cl)c3)C(=O)C3CCCN32)o1 (stereo not given)	8.3	1.3	21.0	1.5	39.6*	0.9
CCOc1ccc(NS(=O)(=O)c2ccc3[nH]cc(C(=O)NC(C)CC)c(=O)c3c2)cc1 (stereo not given)	-11.2	1.6	-1.0	100.0*	8.2	x
SMILES	HePTP inh	PostGolgi ctrl	E coli WT exp	Ecoli tolC	PostGolgi yeast	PLAP activator
CS(=O)(=O)N(CC(=O)N1CCN(Cc2ccccc2)CC1)Cc1ccccc1	8.4	2.9	0.0	1.5	3.7	1.3
CCN(CC)c1ccc(/C=C2\C(=O)c3ccccc3C(=O)\C2=C(/O)c2ccccc2)cc1	5.1	x	x	x	x	x
COc1ccc(-c2cc3nc4c(c(N5CCC6(CC5)OCCO6)n3n2)CCCC4)cc1	-10.9	x	x	64.7*	x	x
CCOc1cccc(-c2nnc3sc(C4CCCCC4)nn23)c1	6.4	33.4*	-13.0	17.0	-3.1	1.1
O=[N+]([O-])c1ccc(N2CCCC2)c(Cl)c1N1CCCC1	12.5	x	x	x	x	x
O=C(NC(=S)Nc1ccccc1)c1cccnc1	4.1	x	x	x	x	x
O=c1c2ccccc2c(-c2ccccc2)nn1Cc1cccc(Br)c1	2.2	x	x	x	x	x
Cc1ccc(NS(=O)(=O)c2cccc(C(=O)OCC(=O)NCc3ccco3)c2)cc1	0.6	-12.8	-4.0	15.6	-2.4	1.3
Cc1c(NC(=O)c2cc(-c3ccc(Br)cc3)nc3ccccc23)c(=O)n(-c2ccccc2)n1C	0.4	x	x	x	x	x
COCCCNC(=S)NNC(=O)c1ccc2c(c1)OCO2	x	4.0	1.0	x	21.0	2.2*
CCOc1ccc(N2C(=O)C3C(C2=O)C2(C)C(=O)C3(C)C(c3ccccc3)=C2c2ccccc2)cc1 (stereo not given)	1.9	x	x	x	x	x
CCC(c1nnnn1C1CCCCC1)N1CCN(C2CCCC2)CC1 (stereo not given)	1.7	10.9	1.0	-15.1	-3.0	1.4
CNc1ccc([N+](=O)[O-])cc1-n1cnc(-c2ccc([N+](=O)[O-])cc2)c1	5.2	x	x	x	x	x
COc1ccccc1C(=O)N1CCN(Cc2cc(OC)c(OC)c(OC)c2)CC1	-1.9	x	x	x	x	x
O=C(NNC1=C(C(=O)C(F)(F)F)CCC1)c1ccccc1Cl	x	1.1	26.0	x	0.3	2.1*
Cn1c(CC(=O)Nc2ccc(Cl)c(Cl)c2)nnc1SCC(=O)N1CCN(c2ccccc2)CC1	x	35.7*	-5.0	x	3.4	1
COc1ccc(C(c2nnnn2Cc2ccc(F)cc2)N2CCN(c3ccccc3)CC2)cc1 (stereo not given)	2.0	36.7*	-23.0	30.9	7.3	1.4
CCc1ccc(NC(=O)c2ccc3ncsc3c2)cc1	x	71.1*	-6.0	x	13.8	0.9
CC(=O)Oc1c(-c2ccc(Cl)cc2)c2nc3ccccc3nc2c2ccccc12	-21.1	x	x	x	x	x
O=c1c2cccnc2[nH]c(=S)n1CCCN1CCN(c2ccc(F)cc2)CC1	0.7	41.7*	-13.0	2.3	13.6	1.2
CCC(C)Nc1nc2c(c(=O)n(C)c(=O)n2C)n1Cc1ccc(F)cc1 (stereo not given)	5.4	35.4*	1.0	19.2	-6.8	1
CCOC(=O)c1oc2ccccc2c1NC(=O)c1cccc(OC)c1	5.4	6.3	-7.0	39.8	4.5	1.1

Screens (PubChem)
